Experimental data taken from ChEMBL document CHEMBL4813974 (Eur J Med Chem, 2021).
Active and inactive are the calls of the source. The rule behind the calls is not given here.

How the values were obtained:
Neutral ceramidase = Neutral ceramidase (Homo sapiens, UniProt Q9NR71); assay: Inhibition of human ASAH2 stably over expressed in human A-375 cell lysate using RBM14C24 fluorogenic substrate measured at 20 uM at pH 7.5 by fluorescence spectrophotometry; assay type: subcellular
[1] = biological target: T1, Acid ceramidase (Homo sapiens) (UniProt Q13510); assay: Inhibition of human ASAH1 stably over expressed in human A-375 cell lysate using RBM14C12 fluorogenic substrate measured at 1:1 compound to substrate molar ratio at pH 4.5 by fluorescence spectrophotometry; assay type: subcellular
T1 sequence (whole entry): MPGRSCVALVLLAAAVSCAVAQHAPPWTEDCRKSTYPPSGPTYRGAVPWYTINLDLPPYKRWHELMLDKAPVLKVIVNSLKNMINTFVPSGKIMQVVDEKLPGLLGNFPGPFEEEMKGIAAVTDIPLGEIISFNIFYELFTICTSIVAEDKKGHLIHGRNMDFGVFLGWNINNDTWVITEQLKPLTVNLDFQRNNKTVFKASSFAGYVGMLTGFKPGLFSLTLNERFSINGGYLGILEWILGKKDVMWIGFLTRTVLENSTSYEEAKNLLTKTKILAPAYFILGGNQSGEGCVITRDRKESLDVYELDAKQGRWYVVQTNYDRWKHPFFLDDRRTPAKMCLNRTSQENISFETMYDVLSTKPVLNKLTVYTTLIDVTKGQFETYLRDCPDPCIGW

[2] = biological target: T2, Alkaline ceramidase 3 (Mus musculus) (UniProt Q9D099); assay: Inhibition of ACER3 in ASAH2-null mouse embryonic fibroblast lysate using RBM14C16 fluorogenic substrate measured at 1:1 substrate to compound molar ratio at pH 9 in presence of Ca2+ by fluorescence spectrophotometry; settings: MEF
T2 sequence (whole entry): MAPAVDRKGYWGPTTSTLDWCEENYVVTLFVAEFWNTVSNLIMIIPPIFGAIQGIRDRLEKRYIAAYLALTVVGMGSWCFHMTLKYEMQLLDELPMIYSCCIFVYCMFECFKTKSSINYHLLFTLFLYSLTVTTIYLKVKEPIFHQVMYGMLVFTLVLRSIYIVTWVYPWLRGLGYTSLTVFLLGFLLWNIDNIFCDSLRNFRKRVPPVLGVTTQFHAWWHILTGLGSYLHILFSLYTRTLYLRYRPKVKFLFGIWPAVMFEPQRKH

[3] = biological target: T1, Acid ceramidase (Homo sapiens); assay: Inhibition of human ASAH1 stably over expressed in human A-375 cell lysate using RBM14C12 fluorogenic substrate measured at 2:1 compound to substrate molar ratio at pH 4.5 by fluorescence spectrophotometry; assay type: subcellular
[4] = biological target: Neutral ceramidase (Mus musculus) (UniProt Q9JHE3); assay: Inhibition of ASAH2 in wild type mouse intact embryonic fibroblast using RBM14C16 fluorogenic substrate measured at pH 7.5 incubated for 3 hrs by fluorescence spectrophotometry; settings: MEF
Sequence of Neutral ceramidase (Mus musculus) (Q9JHE3 whole entry): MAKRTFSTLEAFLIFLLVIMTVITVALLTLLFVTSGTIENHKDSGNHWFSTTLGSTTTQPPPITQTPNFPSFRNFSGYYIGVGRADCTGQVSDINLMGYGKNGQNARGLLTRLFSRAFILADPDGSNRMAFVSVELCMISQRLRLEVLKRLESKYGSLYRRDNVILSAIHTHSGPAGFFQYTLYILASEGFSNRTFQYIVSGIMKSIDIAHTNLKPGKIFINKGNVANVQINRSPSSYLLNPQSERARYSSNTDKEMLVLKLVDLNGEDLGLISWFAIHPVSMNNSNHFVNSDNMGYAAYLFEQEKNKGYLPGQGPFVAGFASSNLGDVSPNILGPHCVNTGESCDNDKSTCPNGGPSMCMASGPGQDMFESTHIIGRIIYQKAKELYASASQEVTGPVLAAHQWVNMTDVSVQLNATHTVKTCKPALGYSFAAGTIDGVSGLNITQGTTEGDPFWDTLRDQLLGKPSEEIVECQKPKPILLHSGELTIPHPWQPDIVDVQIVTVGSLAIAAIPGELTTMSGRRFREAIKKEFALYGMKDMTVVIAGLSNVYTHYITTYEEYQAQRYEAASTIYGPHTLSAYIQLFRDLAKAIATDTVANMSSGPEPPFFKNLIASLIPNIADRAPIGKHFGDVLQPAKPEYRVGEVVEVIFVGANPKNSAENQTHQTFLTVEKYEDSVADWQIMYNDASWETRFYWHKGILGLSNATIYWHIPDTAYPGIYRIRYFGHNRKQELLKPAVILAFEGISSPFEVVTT
In short: (§1)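 Intact MEF (ASAH2-null or wild type) seeded at 2x10^4 cells/well 24 h before the assay. Then given RBM14C16 (10 μM) plus a range of compound concentrations, added together, in DMEM 10% FBS for 3 h at 37 °C. Stopped with MeOH, oxidized with NaIO4 at pH 10.6, umbelliferone fluorescence read at 355/460 nm. Normalized to SRB protein; three experiments in triplicate.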

[5] = biological target: T2, Alkaline ceramidase 3 (Mus musculus); assay: Inhibition of ACER3 in ASAH2-null mouse intact embryonic fibroblast using RBM14C16 fluorogenic substrate measured at pH 9 for 3 hrs by fluorescence spectrophotometry; settings: MEF; in short: as §1

Sequence of Neutral ceramidase (Q9NR71 whole entry): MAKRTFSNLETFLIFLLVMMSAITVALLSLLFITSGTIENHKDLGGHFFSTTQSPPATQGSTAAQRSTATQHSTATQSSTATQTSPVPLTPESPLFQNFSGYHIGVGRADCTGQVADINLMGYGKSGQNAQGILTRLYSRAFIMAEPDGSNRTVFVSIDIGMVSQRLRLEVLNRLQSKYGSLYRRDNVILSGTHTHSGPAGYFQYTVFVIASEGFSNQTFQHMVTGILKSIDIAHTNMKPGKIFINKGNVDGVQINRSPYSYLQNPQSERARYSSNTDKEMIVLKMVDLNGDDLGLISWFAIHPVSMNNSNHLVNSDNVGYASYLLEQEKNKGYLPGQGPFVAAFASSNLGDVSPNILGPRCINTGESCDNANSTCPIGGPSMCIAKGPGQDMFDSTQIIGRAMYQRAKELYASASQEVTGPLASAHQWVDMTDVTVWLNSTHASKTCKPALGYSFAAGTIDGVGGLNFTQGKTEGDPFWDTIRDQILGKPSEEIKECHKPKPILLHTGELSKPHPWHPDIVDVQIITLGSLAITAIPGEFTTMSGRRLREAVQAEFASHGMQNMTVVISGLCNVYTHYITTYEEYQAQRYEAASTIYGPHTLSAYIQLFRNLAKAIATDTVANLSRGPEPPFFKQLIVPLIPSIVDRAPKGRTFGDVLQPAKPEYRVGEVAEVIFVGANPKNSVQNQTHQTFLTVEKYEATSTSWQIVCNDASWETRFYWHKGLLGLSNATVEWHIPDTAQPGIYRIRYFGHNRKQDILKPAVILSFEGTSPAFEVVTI

Structure (SMILES): CCCCCCCCCCCC/C=C/[C@@H](O)[C@@H](C)NC(=O)c1ccc(CCCCC)cc1
- inhibition (Neutral ceramidase): inactive
- inhibition [1]: inactive

Structure (SMILES): CCCCCCCCCCCC/C=C/[C@@H](O)[C@H](C)NC(=O)CBr
- inhibition [2]: inactive
- inhibition [3]: inactive

Structure (SMILES): CCCCCCCCCCCC/C=C/[C@H](O)[C@H](C)NC(=O)C(C)(C)C
- inhibition [2]: inactive
- inhibition [3]: inactive

Structure (SMILES): CCCCCCCCCCCC/C=C/[C@@H](O)[C@@H](C)NC(=O)c1ccc(C(C)(C)C)cc1
- inhibition (Neutral ceramidase): inactive
- inhibition [1]: inactive

Structure (SMILES): CCCCCCCCCCCCCC[C@@H](O)[C@@H](C)NC(=O)c1ccc(CCCCCCC)cc1
- inhibition [2]: inactive
- inhibition [3]: inactive

Structure (SMILES): CCCCCCCCCCCC/C=C/[C@@H](O)[C@@H](C)NC(=O)c1ccc(OCCCCC)cc1
- inhibition (Neutral ceramidase): inactive
- inhibition [1]: inactive

Structure (SMILES): CCCCCCCCCCCC/C=C/[C@@H](O)[C@H](C)N
- inhibition [2]: inactive
- inhibition [3]: inactive

Structure (SMILES): CCCCCCCCCCCC/C=C/[C@@H](O)[C@@H](C)NC(=O)c1ccc(OCCCCCCCOCOC)cc1
- inhibition (Neutral ceramidase): inactive
- inhibition [1]: inactive

Structure (SMILES): CCCCCCCCCCCCCC[C@H](O)[C@H](C)NC(=O)CCCCCCC
- inhibition [2]: inactive
- inhibition [3]: inactive

Structure (SMILES): CCCCCCCCCCCCCC[C@H](O)[C@H](C)NC(=O)c1ccc(CCCCCCC)cc1
- inhibition [2]: inactive
- inhibition [3]: inactive

Structure (SMILES): CCCCCCCCCCCC/C=C/[C@@H](O)[C@@H](C)NC(=O)c1ccc(OCCCCCCC)cc1
- inhibition (Neutral ceramidase): inactive
- inhibition [1]: inactive

Structure (SMILES): CCCCCCCCCCCC/C=C/[C@@H](O)[C@@H](C)NC(=O)CBr
- inhibition [2]: inactive
- inhibition [3]: inactive

Structure (SMILES): CCCCCCCCCCCC/C=C/[C@@H](O)[C@@H](C)NC(=O)c1ccc(OCCCCCOCOC)cc1
- inhibition (Neutral ceramidase): inactive
- inhibition [1]: inactive

Structure (SMILES): CCCCCCCCCCCCCC[C@@H](O)[C@H](C)N
- inhibition [2]: inactive
- inhibition [3]: inactive

Structure (SMILES): CCCCCCCCCCCC/C=C/[C@@H](O)[C@H](C)NC(=O)c1ccc(CCCCCCC)cc1
- inhibition [2]: inactive
- inhibition [3]: inactive

Structure (SMILES): CCCCCCCCCCCC/C=C/[C@@H](O)[C@@H](C)N
- inhibition [2]: inactive
- inhibition [3]: inactive

Structure (SMILES): CCCCCCCCCCCCCC[C@H](O)[C@@H](C)N
- inhibition [2]: inactive
- inhibition [3]: inactive

Structure (SMILES): CCCCCCCCCCCC/C=C/[C@H](O)[C@H](C)NC(=O)c1ccc(CCCCCCC)cc1
- inhibition [2]: inactive
- inhibition [3]: inactive

Structure (SMILES): CCCCCCCCCCCC/C=C/[C@H](O)[C@H](C)N
- inhibition [2]: inactive
- inhibition [3]: inactive

Structure (SMILES): CCCCCCCCCCCCCC[C@@H](O)[C@H](C)NC(=O)c1ccc(CCCCCCC)cc1
- inhibition [2]: inactive
- inhibition [3]: inactive

Structure (SMILES): CCCCCCCCCCCC/C=C/[C@@H](O)[C@@H](C)NC(=O)c1ccc(CC)cc1
- inhibition (Neutral ceramidase): inactive
- inhibition [1]: inactive

Structure (SMILES): CCCCCCCCCCCCCC[C@@H](O)[C@@H](C)NC(=O)CBr
- inhibition [2]: inactive
- inhibition [3]: inactive

Structure (SMILES): CCCCCCCCCCCC/C=C/[C@H](O)[C@@H](C)NC(=O)c1ccc(CCCCCCC)cc1
- inhibition [2]: inactive
- inhibition [3]: inactive

Structure (SMILES): CCCCCCCCCCCCCC[C@@H](O)[C@H](C)NC(=O)CBr
- inhibition [2]: inactive
- inhibition [3]: inactive

Structure (SMILES): CCCCCCCCCCCC/C=C/[C@H](O)[C@H](C)NC(=O)CCCCCCC
- inhibition [2]: inactive
- inhibition [3]: inactive

Structure (SMILES): CCCCCCCCCCCCCC[C@H](O)[C@@H](C)NC(=O)CBr
- inhibition [2]: inactive
- inhibition [3]: inactive

Structure (SMILES): CCCCCCCCCCCC/C=C/[C@@H](O)[C@@H](C)NC(=O)c1ccc(CCC)cc1
- inhibition (Neutral ceramidase): inactive
- inhibition [1]: inactive

Structure (SMILES): CCCCCCCCCCCCCC[C@H](O)[C@@H](C)NC(=O)C(C)(C)C
- inhibition [2]: inactive
- inhibition [3]: inactive

Structure (SMILES): CCCCCCCCCCCC/C=C/[C@@H](O)[C@@H](C)NC(=O)c1ccc(OCCCCCC)cc1
- inhibition (Neutral ceramidase): inactive
- inhibition [1]: inactive

Structure (SMILES): CCCCCCCCCCCC/C=C/[C@H](O)[C@H](C)NC(=O)CBr
- inhibition [2]: inactive
- inhibition [3]: inactive

Structure (SMILES): CCCCCCCCCCCC/C=C/[C@@H](O)[C@@H](C)NC(=O)c1ccc(OCCOCCOC)cc1
- inhibition (Neutral ceramidase): inactive
- inhibition [1]: inactive

Structure (SMILES): CCCCCCCCCCCC/C=C/[C@@H](O)[C@H](C)NC(=O)C(C)(C)C
- inhibition [2]: inactive
- inhibition [3]: inactive

Structure (SMILES): CCCCCCCCCCCCCC[C@@H](O)[C@H](C)NC(=O)C(C)(C)C
- inhibition [2]: inactive
- inhibition [3]: inactive

Structure (SMILES): CCCCCCCCCCCCCC[C@@H](O)[C@@H](C)N
- inhibition [2]: inactive
- inhibition [3]: inactive

Structure (SMILES): CCCCCCCCCCCC/C=C/[C@@H](O)[C@@H](C)NC(=O)CCCCCCC
- inhibition [4]: inactive
- inhibition [5]: inactive

Structure (SMILES): CCCCCCCCCCCC/C=C/[C@H](O)[C@@H](C)NC(=O)CCCCCCC
- inhibition [2]: inactive
- inhibition [3]: inactive

Structure (SMILES): CCCCCCCCCCCCCC[C@@H](O)[C@H](C)NC(=O)CCCCCCC
- inhibition [2]: inactive
- inhibition [3]: inactive

Structure (SMILES): CCCCCCCCCCCCCC[C@@H](O)[C@@H](C)NC(=O)C(C)(C)C
- inhibition [2]: inactive
- inhibition [3]: inactive

Structure (SMILES): CCCCCCCCCCCC/C=C/[C@@H](O)[C@H](C)NC(=O)CCCCCCC
- inhibition [2]: inactive
- inhibition [3]: inactive

Structure (SMILES): CCCCCCCCCCCC/C=C/[C@H](O)[C@@H](C)NC(=O)CBr
- inhibition [2]: inactive
- inhibition [3]: inactive

Structure (SMILES): CCCCCCCCCCCC/C=C/[C@H](O)[C@@H](C)NC(=O)C(C)(C)C
- inhibition [2]: inactive
- inhibition [3]: inactive

Structure (SMILES): CCCCCCCCCCCCCC[C@H](O)[C@@H](C)NC(=O)CCCCCCC
- inhibition [2]: inactive
- inhibition [3]: inactive

Structure (SMILES): CCCCCCCCCCCCCC[C@H](O)[C@H](C)NC(=O)CBr
- inhibition [2]: inactive
- inhibition [3]: inactive

Structure (SMILES): CCCCCCCCCCCC/C=C/[C@@H](O)[C@@H](C)NC(=O)C(C)(C)C
- inhibition [2]: inactive
- inhibition [3]: inactive

Structure (SMILES): CCCCCCCCCCCC/C=C/[C@@H](O)[C@@H](C)NC(=O)c1ccccc1
- inhibition (Neutral ceramidase): inactive
- inhibition [1]: inactive

Structure (SMILES): CCCCCCCCCCCCCC[C@@H](O)[C@@H](C)NC(=O)CCCCCCC
- inhibition [2]: inactive
- inhibition [3]: inactive

Structure (SMILES): CCCCCCCCCCCCCC[C@H](O)[C@H](C)N
- inhibition [2]: inactive
- inhibition [3]: inactive

Structure (SMILES): CCCCCCCCCCCC/C=C/[C@H](O)[C@@H](C)N
- inhibition [2]: inactive
- inhibition [3]: inactive

Structure (SMILES): CCCCCCCCCCCCCC[C@H](O)[C@@H](C)NC(=O)c1ccc(CCCCCCC)cc1
- inhibition [2]: inactive
- inhibition [3]: inactive

Structure (SMILES): CCCCCCCCCCCC/C=C/[C@@H](O)[C@@H](C)NC(=O)c1ccc(OCCOCOC)cc1
- inhibition (Neutral ceramidase): inactive
- inhibition [1]: inactive

Structure (SMILES): CCCCCCCCCCCC/C=C/[C@@H](O)[C@@H](C)NC(=O)c1ccc(OCOC)cc1
- inhibition (Neutral ceramidase): inactive
- inhibition [1]: inactive

Structure (SMILES): CCCCCCCCCCCC/C=C/[C@@H](O)[C@@H](C)NC(=O)c1ccc(CCCCCC)cc1
- inhibition (Neutral ceramidase): inactive
- inhibition [1]: inactive

Structure (SMILES): CCCCCCCCCCCCCC[C@H](O)[C@H](C)NC(=O)C(C)(C)C
- inhibition [2]: inactive
- inhibition [3]: inactive
